The values that follow come from EPA's CvTdb concentration-time database.

The test system of series [1] is Rat. Description: concentration in plasma after dosing. The settings on record: 3 h; dosed: Wyeth-14643; 2.0 mg/kg; oral; Male; Sprague-Dawley.
Series [2] has as its system Rat. Description: concentration in plasma after dosing. As to conditions: 0.25 h; dosed: Wyeth-14643; 2.0 mg/kg; iv; Male; Sprague-Dawley.
For series [3], the system named is Rat. Put plainly: concentration in plasma after dosing. As to conditions: 3 h; dosed: Wyeth-14643; 2.0 mg/kg; oral; Male; Sprague-Dawley. This is another data set of the same source.
The test system of series [4] is Rat. Description: concentration in thymus after dosing. The settings on record: 2 h; dosed: Bis 2-Chloroethoxy Methane; 20 mg/kg; iv; Female; F344.
The subject of series [5] is Rat. Put plainly: concentration in thymus after dosing. The settings on record: 7 h; dosed: Bis 2-Chloroethoxy Methane; 20 mg/kg; iv; Male; F344.
In series [6] the test system is Rat. Put plainly: concentration in thymus after dosing. The settings on record: 7 h; dosed: Bis 2-Chloroethoxy Methane; 20 mg/kg; iv; Female; F344.
The test system of series [7] is Rat. Description: concentration in liver after dosing. As to conditions: 2 h; dosed: Bis 2-Chloroethoxy Methane; 20 mg/kg; iv; Male; F344.
Series [8] relates to Rat. Description: concentration in plasma after dosing. The settings on record: 6 h; dosed: Bis 2-Chloroethoxy Methane; 20 mg/kg; iv; Male; F344.
Series [9] relates to Rat. Put plainly: concentration in plasma after dosing. As to conditions: 5 h; dosed: Bis 2-Chloroethoxy Methane; 20 mg/kg; iv; Female; F344.
Series [10] relates to Rat. Description: concentration in liver after dosing. The settings on record: 1 h; dosed: Fluorotelomer alcohol 8+2; 80 mg/kg; oral; Female; Harlan Sprague Dawley.
Series [11] concerns Rat. Put plainly: concentration in plasma after dosing. The settings on record: dosed: Fluorotelomer alcohol 8+2, 12 mg/kg, iv, Male, F344.
Series [12] concerns Rat. Put plainly: concentration in kidney after dosing. The settings on record: 1 h; dosed: Fluorotelomer alcohol 8+2; 80 mg/kg; oral; Female; Harlan Sprague Dawley.
For series [13], the system named is Rat. Description: concentration in brain after dosing. The settings on record: 12 h; dosed: Fluorotelomer alcohol 8+2; 80 mg/kg; oral; Female; Harlan Sprague Dawley.
In series [14] the test system is Rat. Description: concentration in liver after dosing. The settings on record: 12 h; dosed: Fluorotelomer alcohol 8+2; 24 mg/kg; oral; Male; Harlan Sprague Dawley.
The test system of series [15] is Rat. Put plainly: concentration in liver after dosing. The settings on record: 0.5 h; dosed: Fluorotelomer alcohol 8+2; 24 mg/kg; oral; Male; Harlan Sprague Dawley.
Series [16] concerns Rat. Put plainly: concentration in plasma after dosing. As to conditions: 20 min; dosed: Di-n-butyl phthalate; 20 mg/kg; iv; Male; Sprague-Dawley.
Series [17] relates to Rat. Put plainly: concentration in plasma after dosing. The settings on record: 10 h; dosed: Di-n-butyl phthalate; 100 mg/kg; oral; Male; Sprague-Dawley.
Series [18] relates to Rat. Put plainly: concentration in plasma after dosing. The settings on record: dosed: Perfluorodecanoic acid, 2 mg/kg, oral, Male, Harlan Sprague Dawley.
Series [19] deals with Rat. Description: concentration in brain after dosing. The settings on record: 1848 h; dosed: Perfluorodecanoic acid; 10 mg/kg; oral; Female; Harlan Sprague Dawley.
For series [20], the system named is Rat. Description: concentration in brain after dosing. The settings on record: 24 h; dosed: Perfluorodecanoic acid; 10 mg/kg; oral; Female; Harlan Sprague Dawley.
Series [21] deals with Rat. Description: concentration in kidney after dosing. As to conditions: 1848 h; dosed: Perfluorodecanoic acid; 10 mg/kg; oral; Male; Harlan Sprague Dawley.
Series [22] has as its system Rat. Description: concentration in liver after dosing. The settings on record: 1 h; dosed: Perfluorodecanoic acid; 10 mg/kg; oral; Male; Harlan Sprague Dawley.
Series [23] deals with Rat. Description: concentration in kidney after dosing. As to conditions: 1 h; dosed: Perfluorodecanoic acid; 10 mg/kg; oral; Female; Harlan Sprague Dawley.
In series [24] the test system is Rat. Put plainly: concentration in plasma after dosing. The settings on record: 18 h; dosed: Primidone; 80 mg/kg; oral; Female; F344.
In series [25] the test system is Rat. Put plainly: concentration in plasma after dosing. As to conditions: 6 h; dosed: Primidone; 30 mg/kg; oral; Female; F344.
The test system of series [26] is Rat. Description: concentration in liver after dosing. As to conditions: 4 h; dosed: Thiodiglycolic Acid; 20 mg/kg; iv; Female; Harlan Sprague Dawley.
Series [27] concerns Rat. Description: concentration in thymus after dosing. The settings on record: 10 min; dosed: Thiodiglycolic Acid; 20 mg/kg; iv; Male; F344.
Series [28] concerns Rat. Description: concentration in thymus after dosing. The settings on record: 2 h; dosed: Thiodiglycolic Acid; 20 mg/kg; iv; Female; Harlan Sprague Dawley.
In series [29] the test system is Rat. Put plainly: concentration in heart after dosing. As to conditions: 20 min; dosed: Thiodiglycolic Acid; 20 mg/kg; iv; Female; F344.
Series [30] concerns Rat. Put plainly: concentration in heart after dosing. As to conditions: 40 min; dosed: Thiodiglycolic Acid; 20 mg/kg; iv; Male; Harlan Sprague Dawley.
Series [31] deals with Rat. Description: concentration in thymus after dosing. The settings on record: 6.667 h; dosed: Thiodiglycolic Acid; 20 mg/kg; iv; Female; Harlan Sprague Dawley.
Series [32] concerns Rat. Description: concentration in plasma after dosing. The settings on record: 3 h; dosed: Thiodiglycolic Acid; 20 mg/kg; iv; Female; Harlan Sprague Dawley.
The test system of series [33] is Rat. Description: concentration in thymus after dosing. As to conditions: 20 min; dosed: Thiodiglycolic Acid; 20 mg/kg; iv; Female; F344.
For series [34], the system named is Rat. Description: concentration in heart after dosing. The settings on record: 8 h; dosed: Thiodiglycolic Acid; 20 mg/kg; iv; Female; Harlan Sprague Dawley.
Series [35] relates to Rat. Put plainly: concentration in plasma after dosing. As to conditions: 0.25 h; dosed: dichloroacetic acid; 10 mg/kg; oral; Male; Harlan Sprague Dawley.
In series [36] the test system is Rat. Description: concentration in plasma after dosing. As to conditions: dosed: dichloroacetic acid, 40 mg/kg, oral, Female, Harlan Sprague Dawley.
For the next series, the system named is dog. As to conditions: dosed: tetrachloroethylene, 72 ppm, inhalation, duration: 4 hr, male, beagle. An outline of the steps: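 Concentration-versus-time or amount-versus-time points were compiled from published in vivo toxicokinetic studies and from two structured collections. The studies were found by PubMed searching, classifier screening and manual review. Points were mostly digitised from plot screenshots with WebPlotDigitizer, otherwise copied from tables, and kept in the reported units. Dose, route, subject details and medium were curated by hand from each paper, and sampling and analytical methods follow each source and were often unreported.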

For the compound `Cc1cccc(Nc2cc(Cl)nc(SCC(=O)O)n2)c1C`, the concentration in plasma is 426 ng/mL with Rat [1], 9460 ng/mL in the series with Rat [2] and 382 ng/mL in the series on Rat [3].

As to `ClCCOCOCCCl` [Bis 2-Chloroethoxy Methane], the concentration in thymus in the series on Rat [4] is 264 ng/g; in the series with Rat [5] it was 17 ng/g; with Rat [6], 17.7 ng/g. Moreover, in the series on Rat [7], the concentration in liver was found to be 135 ng/g. For the same compound, the concentration in plasma with Rat [8] was determined as 12.2 ng/mL; in the series with Rat [9], 24.8 ng/mL.

On to `OCCC(F)(F)C(F)(F)C(F)(F)C(F)(F)C(F)(F)C(F)(F)C(F)(F)C(F)(F)F` [Fluorotelomer alcohol 8+2], for which the concentration in liver was found to be 5950 ng/g in the series on Rat [10], 968 ng/g in the series with Rat [14] and 7210 ng/g with Rat [15]. Besides, the concentration in plasma with Rat [11] (0.5 h) is 1410 ng/mL; in the series on Rat [11] (9 h), 26.1 ng/mL. In the series on Rat [12], the concentration in kidney turned out to be 1950 ng/g. The concentration in brain in the series with Rat [13] is 571 ng/g.

Take `CCCCOC(=O)c1ccccc1C(=O)O` [Mono-n-butyl phthalate]: the concentration in plasma with Rat [16] came to 21300 ng/mL; in the series with Rat [17] it was 2010 ng/mL.

Regarding `O=C(O)C(F)(F)C(F)(F)C(F)(F)C(F)(F)C(F)(F)C(F)(F)C(F)(F)C(F)(F)C(F)(F)F` [Perfluorodecanoic acid], the concentration in plasma turned out to be 4900 ng/mL in the series with Rat [18] (2 h), 2050 ng/mL with Rat [18] (528 h) and 516 ng/mL with Rat [18] (3360 h). The concentration in brain in the series on Rat [19] was 680 ng/g; in the series on Rat [20] it was 2560 ng/g. For the same compound, the concentration in kidney in the series with Rat [21] is 4700 ng/g; in the series with Rat [23], 20600 ng/g. Moreover, in the series on Rat [22], the concentration in liver was 50300 ng/g.

`CCC1(c2ccccc2)C(=O)NC(=O)NC1=O` [Phenobarbital]: the concentration in plasma with Rat [24] amounted to 1900 ng/mL; in the series on Rat [25] it was 990 ng/mL.

On to `O=C(O)CSCC(=O)O` [Thiodiglycolic Acid], for which the concentration in liver in the series on Rat [26] was 3490 ng/g. Moreover, the concentration in thymus with Rat [27] was 9340 ng/g; in the series on Rat [28] it was 1910 ng/g; in the series with Rat [31], 263 ng/g; with Rat [33], 4680 ng/g. The concentration in heart worked out at 3600 ng/g in the series on Rat [29], 2320 ng/g in the series on Rat [30] and 376 ng/g in the series with Rat [34]. The compound also registered a concentration in plasma in the series with Rat [32] of 510 ng/mL.

Turning to `O=C(O)C(Cl)Cl` [dichloroacetic acid], the figures for the concentration in plasma in the series on Rat [35], in the series on Rat [36] (5 min) and in the series with Rat [36] (1.25 h) were 908 ng/mL, 4330 ng/mL and 5690 ng/mL, respectively.

As for `O=C(O)C(Cl)(Cl)Cl` [trichloroacetic acid], the results for the “amount in urine after dosing” value in the series on dog (22 h), with dog (46 h) and in the series on dog (70 h) were 4.04 mg, 1.08 mg and 1.11 mg, respectively.
